We go through nine compounds from ChEMBL document CHEMBL5042484, “Design of SARS-CoV-2 PLpro Inhibitors for COVID-19 Antiviral Therapy Leveraging Binding Cooperativity” (J Med Chem, 2022).

Usually Kd stands for a measure of binding affinity in units of concentration. One may read the IC50 as the point on the concentration scale where inhibition reaches its midpoint.

Series [1] relates to A549. Briefly: Cytotoxicity against human A549 cells overexpressing ACE2 receptor assessed as cell viability at 100 uM incubated for 48 hrs by Cell Titer-Glo luminescent assay. In kind it is toxicity, cell-based. The settings on record: a549, 48 h. For orientation: Cellular ATP, detected with luciferase, serves as a proxy for viable cell number.
Series [2] has as its system A549. Briefly: Cytotoxicity against human A549 cells overexpressing ACE2 receptor assessed as cell viability at < 30 uM incubated for 48 hrs by Cell Titer-Glo luminescent assay. In kind it is toxicity, cell-based. Conditions: a549, 48 h.
The nature of series [3]: Binding affinity to […] sensor chip immobilized His-tagged SARS-CoV-2 PLpro assessed as equilibrium dissociation constant by surface plasmon resonance analysis. Details: species or system Severe acute respiratory syndrome coronavirus 2. (In general: Surface plasmon resonance follows binding to a sensor surface in real time, without labels.)
Series [4] relates to Severe acute respiratory syndrome coronavirus 2. In words: Inhibition of SARS-CoV-2 PLpro assessed as viral PLpro-mediated deISGylation using ISG-15-AMC as substrate at 30 uM preincubated for 10 mins followed by substrate addition measured for 15 mins by fluorescence plate reader assay. The method, boiled down:
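Run like the RLRGG-AMC PLpro assay (HEPES pH 7.5 buffer, 10 min preincubation, 15 min fluorescence read), but with 4 nM PLpro and 0.5 µM ISG15-AMC as substrate.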

For series [5], the system named is A549. Briefly: Cytotoxicity against human A549 cells overexpressing ACE2 receptor assessed as cell viability at <50 uM incubated for 48 hrs by Cell Titer-Glo luminescent assay. In kind it is toxicity, cell-based. Conditions: a549, 48 h.
Series [6] relates to Severe acute respiratory syndrome coronavirus 2. Briefly: Inhibition of SARS-CoV-2 PLpro assessed as viral PLpro-mediated deubiquitination using Ub-AMC as substrate at 30 uM preincubated for 10 mins followed by substrate addition measured for 15 mins by fluorescence plate reader assay. The method, boiled down:
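Run like the RLRGG-AMC PLpro assay (HEPES pH 7.5 buffer, 10 min preincubation, 15 min fluorescence read), but with 80 nM PLpro and 0.5 µM Ub-AMC as substrate.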

Series [7] in a line: Inhibition of SARS-CoV-2 PLpro using Z-RLRGG-AMC as substrate preincubated for 10 mins followed by substrate addition measured for 15 mins by fluorescence plate reader assay. Details: species or system Severe acute respiratory syndrome coronavirus 2.
The test system of series [8] is A549. In words: Cytotoxicity against human A549 cells overexpressing ACE2 receptor assessed as cell viability at <10 uM incubated for 48 hrs by Cell Titer-Glo luminescent assay. The class given is toxicity, cell-based. Conditions: a549, 48 h.
The nature of series [9]: Drug concentration in C57BL/6J mouse plasma at 50 mg/kg, ip measured from 0.5 to 5 hrs by analytical analysis. The class given is ADME, organism-based. The settings on record: in vivo, time 0.5-5 hrs.
A short description of series [10]: Inhibition of SARS-CoV-2 PLpro. Also on record: species or system Severe acute respiratory syndrome coronavirus 2.

SMILES strings stand for the structures. The source made the active and inactive calls. The calls are words filed in the database; no cut-off is given here. Bounds are passed on as bounds.

Consider `Cc1ccc(NC2CNC2)cc1C(=O)N[C@H](C)c1cccc(-c2ccc(CNC3CCCC3)s2)c1`, for which the Activity result in the series with A549 [1] is given as “Toxic”; with A549 [2] it was “Non-Toxic”; with A549 [5], “Non-Toxic”. Moreover, the Kd in series [3] was 0.235 µM. For the same compound, the inhibition result in series [4] and in series [6] was “Active” throughout.

As to `Cc1ccc(N)cc1C(=O)N[C@H](CCO)c1cccc2ccccc12`, the IC50 in series [7] (read-out: IC50) was determined as 100 µM.

As for `Cc1ccc(NC2CNC2)cc1C(=O)N[C@H](C)c1cccc(-c2cccs2)c1` (single isomer, unassigned), the inhibition result in [4] and in series [6] was “Active” throughout.

Regarding `Cc1ccc(NC2CNC2)cc1C(=O)N[C@H](C)c1cccc(-c2ccc(CN3CCCC3)s2)c1`, the Activity result in the series with A549 [8] is recorded as “Non-Toxic”; in the series with A549 [1], “Toxic”; in the series on A549 [2] it was “Non-Toxic”. The inhibition result in [4] and in series [6] was “Active” each time. The compound also yielded a concentration in series [9] of 12 µM.

Turning to `CNC(=O)C[C@@H](NC(=O)c1cc(N(C)C2CNC2)ccc1C)c1cccc2ccccc12`, the IC50 entry in series [7] is on record as “Not Active”. Further, the dissociation constant (Kd) in series [3] is over 1000 µM.

`COC(=O)/C=C/CNC(=O)CNC(=O)[C@H](CN)NC(=O)[C@H](CCc1nc2ccccc2s1)NC(C)=O` came in with an IC50 in [10] of 50 µM.

Turning to `Cc1ccc(N)cc1C(=O)N[C@H](C)c1cccc2ccccc12`, the inhibition result in series [4] and in series [6] was “Active” in each case.

`COC(=O)/C=C/CNC(=O)CNC(=O)[C@H](CN)NC(=O)[C@H](CCc1ccc(O)cc1)NC(C)=O` had an IC50 in series [10] of 50 µM.

For the compound `Cc1ccc(NC2CNC2)cc1C(=O)N[C@H](C)c1cccc2ccccc12`, the inhibition entry in series [4] and in series [6] was “Active” each time.
